Consider 20 compounds from PubChem BioAssay.

Unmarked numbers belong to inactive results. Results filed as inconclusive are left out. Activity calls are given as the source filed them.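 How the source made its calls, unless noted: active means viability increase at or above a cutoff of the median across tested compounds plus 3 SD (cut at about 8.5% in these data, passing the limit was not always enough); inconclusive means some gains above the cutoff, reason not given; inactive means the rest.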

The term viability denotes a read-out of living cells in per cent, often relative to untreated cells. As usually defined, the inhibition is the drop in the measured response relative to a control, in per cent.

A short description of assay [1]: S. cerevisiae growth inhibition in permissive medium (OD615), pilot counter-assay for S. cerevisiae lifespan shortening project, permissive growth control (AID 705;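 active means growth inhibition above 25% in both replicates, a cutoff set 3 SD above the mean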). The following applies: OD615, 24 h, at 10 µM, stronger effect = higher value. The method in brief: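 System: Engineered DeaD yeast | Buffer or medium: SC raffinose/galactose permissive medium | Incubation: Cells pre-grown 4 h, then 24 h compound exposure, 30 °C humidified | Measured by: Absorbance (optical density) at 615 nm | Read-out: Reduction in yeast growth (OD615)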

A short description of assay [2]: S. cerevisiae growth inhibition in restrictive medium, OD615, pilot screen, restrictive growth control, yeast lifespan reduction project (AID 706;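 active means growth inhibition above a set limit, 3 SD over mean compound inhibition, in both replicates, cut at about 43% in these data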;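 further: modified DeaD lifespan yeast strain shifted to restrictive glucose medium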). The following applies: OD615, 48 h, at 10 µM, stronger effect = higher value. A digest of the protocol:
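Material: modified S. cerevisiae; Medium: glucose-based CSMM-D restrictive medium; Compound dosing: one concentration, 10 µM final, 0.25% DMSO; Incubation: 48 h compound exposure at 30 °C; Measured by: OD615.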

Assay [3] in a line: doxorubicin toxicity protection in MRP-1 cells – H69AR cells, CellTiter-Glo, duplicate, MRP-1 activator project, pilot screen (AID 807).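 Further: compound pretreatment 18-22 h then 72 h combined with doxorubicin; 0% = doxorubicin alone and 100% = vehicle without doxorubicin.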 The following applies: H69AR viability with doxorubicin, CellTiter-Glo luminescence; at 10 µM; stronger effect = higher value.
Assay [4] can be described thus: viability of PTEN-null HCT116 cells – cell-based, HCT116 clonal line, CellTiter-Glo, pilot screen (AID 824;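 active means viability at or below 27.92% in each of two runs, the all-compound median minus 4 SD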;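 further: 0% = 20 µM Hyamine control and 100% = vehicle cell control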). Conditions: HCT116 PTEN-deleted viability, 60 h, at 10 µM, stronger effect = lower value.
The nature of assay [5]: RAM pathway blockade in budding yeast – dse1pr::URA3 reporter, 5-FOA selection, pilot screen (AID 869;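 active means inhibition over a set limit, the all-compound mean plus 3 SD, in both replicate runs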;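 further: 0% = DMSO wells with no growth and 100% = 10 µM 1-NA-PP1 with full growth; RAM network block rescues cells from 5-FOA so hits raise OD615 growth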). Conditions: S. cerevisiae dse1pr::URA3 5-FOA growth, OD615, 2 d; at 10 µM; stronger effect = higher value; strain carries analog-sensitive mutant Cbk1 kinase.
A short description of assay [6]: RAM signaling pathway blockade in yeast – S. cerevisiae, Pdr1DBD-CYC8 efflux-inhibited sensitized strain, primary screen (AID 1298;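 active means RAM network inhibition above 8.4% in each of two replicates, 3 SD over the compound average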;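 further: 0% = DMSO untreated cells without growth and 100% = 10 µM 1-NA-PP1 full growth; higher means more yeast growth rescued from 5-FOA killing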). Conditions: S. cerevisiae cbk1-as DSE1-URA3 strain, 5-FOA growth OD615, 2 d; at 50 µM; stronger effect = higher value.

Turning to `CCOC(=O)c1ccc(NC(=O)N(CC)CC)cc1`, the growth inhibition was -7.39% in assay [1] and -1.5% in assay [2]. In assay [3], the viability increase was -0.97%. Also, the viability in assay [4] was 97.4%. For the same compound, in assay [5], the inhibition was 0.865%. For the same compound, the RAM network inhibition in assay [6] was 2.51%.

For the compound `O/N=C1/C2C3CC4C5C3C1C5C1(OCCO1)C42` (stereo not given), the growth inhibition in assay [1] is -8.1%; in assay [2] it was -16.9%. The viability increase in assay [3] is -1.45%. For the same compound, in assay [4], the viability is 99%. Besides, in assay [5], the inhibition is 1.39%. Besides, the RAM network inhibition in assay [6] was 3.89%.

On to `CN(C)c1ccc(NC(=S)c2ccccn2)cc1`, for which the growth inhibition in assay [1] is 4.71%; in assay [2], -11.2%. In addition, the viability increase in assay [3] is -8.3%. For the same compound, the viability in assay [4] was 47.2%. For the same compound, the inhibition in assay [5] is 1.82%. In assay [6], the RAM network inhibition is 3.01%.

Regarding `CC1(C)CC(=O)C=C(Nc2cc(-c3ccccc3)[nH]n2)C1`, the growth inhibition in assay [1] is -9.89%; in assay [2] it was 3.12%. For the same compound, the viability increase in assay [3] was -6.97%. The viability in assay [4] is 93.4%. Besides, in assay [5], the inhibition was -0.355%. In addition, the RAM network inhibition in assay [6] was 2.78%.

With `Cc1ccc(NC(=O)CC2SC3=NCCN3C2=O)cc1` (stereo not given), the results for the growth inhibition in assay [1] and in assay [2] were 3.71% and 10.6%, respectively. The viability increase in assay [3] is 3.08%. The viability in assay [4] is 96.1%. In addition, the inhibition in assay [5] was 1.66%. In assay [6], the RAM network inhibition was 1.49%.

As for `CCn1cc(C(=O)NCCCN2CC(C)CC(C)C2)c2cc(OC)c(OC)cc2c1=O` (stereo not given), the figures for the growth inhibition in assay [1] and in assay [2] were -15.8% and -7.97%, respectively. Further, in assay [3], the viability increase was -2.98%. Moreover, the viability in assay [4] is 97.5%. Besides, the inhibition in assay [5] is 1.03%. Moreover, the RAM network inhibition in assay [6] was 3.13%.

With `C/C(=C1/SC(=S)N(CCC(=O)O)C1=O)c1ccc(O)cc1`, the growth inhibition is -5.09% in assay [1] and -8.91% in assay [2]. Moreover, the viability increase in assay [3] is 1.4%. In addition, the viability in assay [4] is 98.1%. Moreover, in assay [5], the inhibition is 1.2%. The RAM network inhibition in assay [6] was 0.45%.

In the case of `COC(=O)c1ccc2[nH]c(C)c(CN3CCCC3)c(=O)c2c1`, the growth inhibition in assay [1] was -4.34%; in assay [2], 1.2%. The viability increase in assay [3] is -2.3%. For the same compound, the viability in assay [4] was 95.3%. Moreover, the inhibition in assay [5] was 0.415%. The RAM network inhibition in assay [6] is 1.59%.

For the compound `O=C(O)CNS(=O)(=O)c1ccc(F)cc1`, the results for the growth inhibition in assay [1] and in assay [2] were -6.07% and -7.54%, respectively. For the same compound, the viability increase in assay [3] was -0.77%. The viability in assay [4] is 94.4%. In addition, in assay [5], the inhibition was 2.21%. Besides, the RAM network inhibition in assay [6] was 0.32%.

Turning to `CCCCNc1ncnc2c1cnn2-c1ccccc1`, the growth inhibition in assay [1] was -4.09%; in assay [2], -11.2%. Moreover, the viability increase in assay [3] is -6.48%. In addition, the viability in assay [4] is 32.4%. The inhibition in assay [5] is 1.83%. In addition, the RAM network inhibition in assay [6] was -0.15%.

Consider `O=C1N=C(c2ccccc2)C(c2ccccc2)N1` (stereo not given), for which the growth inhibition in assay [1] was -9.57%; in assay [2] it was 0.595%. Besides, in assay [3], the viability increase was -3.35%. For the same compound, the viability in assay [4] was 90.8%. Also, the inhibition in assay [5] was 1.23%. Also, in assay [6], the RAM network inhibition was 1.06%.

On to `Cc1cc2ccccc2c(=O)n1CC(=O)NCC(=O)N(C)Cc1ccccc1`, for which the growth inhibition was -10.2% in assay [1] and -4.71% in assay [2]. Besides, the viability increase in assay [3] is -0.97%. Besides, in assay [4], the viability was 98.6%. In addition, in assay [5], the inhibition was 0.475%. Also, the RAM network inhibition in assay [6] was 5.32%.

As for `Cn1cnnc1SCC(=O)c1ccco1`, the growth inhibition in assay [1] was -5.92%; in assay [2], -3.4%. Further, the viability increase in assay [3] is -1.08%. Further, the viability in assay [4] was 106%. In addition, the inhibition in assay [5] is 0.79%. Also, in assay [6], the RAM network inhibition is 3.27%.

Regarding `CCSc1nsc(SCC)c1C(N)=O`, the values for the growth inhibition in assay [1] and in assay [2] were -3.27% and -11.2%, respectively. Moreover, in assay [3], the viability increase is -1.55%. For the same compound, in assay [4], the viability is 102%. In addition, the inhibition in assay [5] is 0.83%. In addition, the RAM network inhibition in assay [6] was 1.14%.

With `COC(=O)CCc1nc2ccccc2[nH]c1=O`, the growth inhibition was -6.03% in assay [1] and -5.04% in assay [2]. In addition, the viability increase in assay [3] was -0.31%. For the same compound, the viability in assay [4] was 100%. Moreover, the inhibition in assay [5] was 1.4%. Moreover, in assay [6], the RAM network inhibition was 2.15%.

For the compound `Cc1noc(C)c1CSc1nnc(-c2cc(Cl)ccc2Cl)n1N`, the results for the growth inhibition in assay [1] and in assay [2] were 8.57% and 8.54%, respectively. Moreover, the viability increase in assay [3] is -2.82%. For the same compound, the viability in assay [4] is 95%. Further, in assay [5], the inhibition was 1.9%. Also, the RAM network inhibition in assay [6] was 2.06%.

`Cc1onc(-c2ccccc2Cl)c1C(=O)N1CCN(c2cccc(Cl)c2)CC1`: the values for the growth inhibition in assay [1] and in assay [2] were -18.9% and -13.7%, respectively. Besides, the viability increase in assay [3] is -6.53%. Besides, in assay [4], the viability was 22% (active). In assay [5], the inhibition is 2.73%. For the same compound, the RAM network inhibition in assay [6] was 10.4%.

As for `O=C(NCc1cccnc1)NC1(C(F)(F)F)Oc2ccccc2O1`, the growth inhibition in assay [1] was 4.4%; in assay [2] it was 5.9%. The viability increase in assay [3] was -5.46%. The viability in assay [4] was 67.2%. Also, in assay [5], the inhibition was 0.81%. The RAM network inhibition in assay [6] is 3.16%.

For the compound `CCn1cc(S(=O)(=O)CC(=O)NC2CCCCC2)c2ccccc21`, the growth inhibition in assay [1] is -9.89%; in assay [2], -0.52%. In assay [3], the viability increase was -1.1%. In assay [4], the viability was 97.4%. For the same compound, the inhibition in assay [5] is 1.71%. Besides, the RAM network inhibition in assay [6] was 2.87%.

With `CCC1CCCCN1C(=O)Cn1c(=O)oc2ccccc21` (stereo not given), the growth inhibition in assay [1] is -8.32%; in assay [2], -4.71%. In addition, in assay [3], the viability increase is -2.07%. The viability in assay [4] is 101%. In addition, the inhibition in assay [5] was 1.96%. Also, the RAM network inhibition in assay [6] is 4.3%.
